Assay results as given in ChEMBL document CHEMBL2163188, “Discovery of piragliatin--first glucokinase activator studied in type 2 diabetic patients” (J Med Chem, 2012).

Molecular target: T1, Hexokinase-4 (Homo sapiens) (UniProt P35557)
T1 sequence (whole entry): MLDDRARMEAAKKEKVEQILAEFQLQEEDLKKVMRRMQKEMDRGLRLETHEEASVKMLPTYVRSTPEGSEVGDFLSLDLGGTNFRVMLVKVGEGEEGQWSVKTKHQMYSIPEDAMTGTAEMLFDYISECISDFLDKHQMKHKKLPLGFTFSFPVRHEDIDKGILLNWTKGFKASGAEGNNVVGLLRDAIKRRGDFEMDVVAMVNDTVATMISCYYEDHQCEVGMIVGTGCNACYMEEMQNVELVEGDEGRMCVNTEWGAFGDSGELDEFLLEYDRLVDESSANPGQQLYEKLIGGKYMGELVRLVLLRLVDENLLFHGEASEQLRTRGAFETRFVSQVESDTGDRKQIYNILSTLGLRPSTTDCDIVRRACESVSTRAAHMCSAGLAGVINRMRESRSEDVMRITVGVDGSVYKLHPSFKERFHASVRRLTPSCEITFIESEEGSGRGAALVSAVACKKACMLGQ
Assay: Activation of human recombinant glucokinase assessed as concentration required for 1.5 fold increase in enzymatic activity
Procedure, shortened: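 Human recombinant GK; activator at fixed concentrations from ∼0.010 to 30 μM, each in duplicate, with glucose held at 5 mM. SC1.5 is the activator concentration giving a 1.5-fold rise in enzymatic activity over untreated GK. Assay CV was about 15%.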

| Activity [µM] | Compound |
| --- | --- |
| 0.188 | CS(=O)(=O)c1ccc(C(CC2CCCC2)C(=O)Nc2nccs2)cc1C#N (racemic) |
| 0.068 | CS(=O)(=O)c1ccc(C(CC2CCCC2)C(=O)Nc2nccs2)cc1C(F)(F)F (racemic) |
| 0.119 | CS(=O)(=O)c1ccc(C(CC2CCCC2)C(=O)Nc2nccs2)cc1Cl (racemic) |
